Measured values: ChEMBL document CHEMBL3865799, “Synthesis of a series of novel dihydroartemisinin monomers and dimers containing chalcone as a linker and their anticancer activity” (Eur J Med Chem, 2016)
pIC50: −log10 of the molar value.

Experiments:
Vero [1] = test: Selectivity index, ratio of IC50 for African green monkey Vero cells to IC50 for human PC3 cells; assay type: functional
Summary of the method: (§1)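 Suspension cells were seeded at 1.5 × 10^4 per well and adherent lines at 70–75% confluence, then exposed to a range of concentrations. MTT was added 3 h before the end, formazan dissolved in DMSO, and OD read at 570 nm (reference 620 nm). Growth inhibition was taken relative to untreated cells. IC50 came from the MTT data; SI = IC50 in Vero cells / IC50 in the tumour line.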

[2] = Cell cycle arrest in human HL60 cells assessed as accumulation at G2 phase at 0.5 uM after 24 hrs by propidium iodide-DNA fluorescence based FACS analysis (reference value: 1 %); assay type: functional; conditions: HL-60
Summary of the method: (§2)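 HL-60 cells seeded at 0.5 × 10^6 cells/ml, exposed 24 h to compound (DMSO vehicle, <0.2% v/v). Pelleted at 400×g, PBS-washed, fixed in 70% ethanol at 4 °C overnight. RNase A treatment at 37 °C for 1.30 h, then propidium iodide staining for 20 min. Flow cytometry on 10,000 events, FL2-A vs FL2-W; subG0 (apoptotic) and phase populations gated.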

[3] = Cytotoxicity against human HL60 cells assessed as cell growth inhibition at 1 uM after 48 hrs by MTT assay; assay type: functional; conditions: HL-60, 48 h, read-out: GI
Summary of the method: (§3)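 HL-60 suspension cells, 1.5 × 10^4 per well, grown at 37 °C in 5% CO2 with 10% FCS. Treated 48 h with compound in DMSO (vehicle <0.2% v/v). MTT added 3 h before the end. Formazan dissolved in DMSO and read at 570 nm (reference 620 nm). % growth inhibition computed against untreated cells; IC50 taken from the concentration series.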

[4] = Cell cycle arrest in human HL60 cells assessed as accumulation at subG0 phase at 0.2 uM after 24 hrs by propidium iodide-DNA fluorescence based FACS analysis (reference value: 5 %); assay type: functional; conditions: HL-60; summary of the method: as §2
[5] = Cytotoxicity against human HepG2 cells assessed as cell growth inhibition at 50 uM after 48 hrs by MTT assay; assay type: functional; conditions: HepG2, 48 h, read-out: GI
Summary of the method: (§4)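 Adherent lines at 70–75% confluence, grown at 37 °C in 5% CO2 with 10% FCS. Exposed 48 h to compound in DMSO (vehicle <0.2% v/v). MTT dye added 3 h before termination; formazan dissolved in DMSO, OD 570 nm with 620 nm reference. Growth inhibition expressed as % of untreated; IC50 taken from the dose series.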

[6] = Cell cycle arrest in human HL60 cells assessed as accumulation at S phase at 1 uM after 24 hrs by propidium iodide-DNA fluorescence based FACS analysis (reference value: 53 %); assay type: functional; conditions: HL-60; summary of the method: as §2
[7] = Cell cycle arrest in human HL60 cells assessed as accumulation at G2 phase at 1 uM after 24 hrs by propidium iodide-DNA fluorescence based FACS analysis (reference value: 1 %); assay type: functional; conditions: HL-60; summary of the method: as §2
[8] = Cytotoxicity against human PC3 cells assessed as cell growth inhibition after 48 hrs by MTT assay; assay type: functional, cell-based; conditions: PC-3, 48 h
Summary of the method: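 Exposed 48 h to compound in DMSO (vehicle <0.2% v/v). MTT dye added 3 h before termination; formazan dissolved in DMSO, OD 570 nm with 620 nm reference. Growth inhibition expressed as % of untreated; IC50 taken from the dose series.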

[9] = Cytotoxicity against human MIAPaCa2 cells assessed as cell growth inhibition at 50 uM after 48 hrs by MTT assay; assay type: functional; conditions: MIA PaCa-2, 48 h, read-out: GI; summary of the method: as §4
[10] = Cell cycle arrest in human HL60 cells assessed as accumulation at S phase at 0.5 uM after 24 hrs by propidium iodide-DNA fluorescence based FACS analysis (reference value: 53 %); assay type: functional; conditions: HL-60; summary of the method: as §2
[11] = Cytotoxicity against human HL60 cells assessed as cell growth inhibition at 0.5 uM after 48 hrs by MTT assay; assay type: functional; conditions: HL-60, 48 h, read-out: GI; summary of the method: as §3
[12] = Cell cycle arrest in human HL60 cells assessed as accumulation at subG0 phase at 5 uM after 24 hrs by propidium iodide-DNA fluorescence based FACS analysis (reference value: 5 %); assay type: functional; conditions: HL-60; summary of the method: as §2
[13] = Cytotoxicity against human LS180 cells assessed as cell growth inhibition at 30 uM after 48 hrs by MTT assay; assay type: functional; conditions: LS180, 48 h, read-out: GI; summary of the method: as §4
HL-60 = test: Induction of apoptosis in human HL60 cells assessed as loss of mitochondrial membrane potential at 1 uM after 24 hrs by Rh123 dye-based FACS analysis (reference value: 5%); assay type: functional
[14] = Cell cycle arrest in human HL60 cells assessed as accumulation at G1 phase at 0.2 uM after 24 hrs by propidium iodide-DNA fluorescence based FACS analysis (reference value: 46 %); assay type: functional; conditions: HL-60; summary of the method: as §2
[15] = Cytotoxicity against human LS180 cells assessed as cell growth inhibition after 48 hrs by MTT assay; assay type: functional, cell-based; conditions: LS180, 48 h; summary of the method: as §4
[16] = Cytotoxicity against human HL60 cells assessed as cell growth inhibition after 48 hrs by MTT assay; assay type: functional, cell-based; conditions: HL-60, 48 h; summary of the method: as §3
[17] = Selectivity index, ratio of IC50 for African green monkey Vero cells to IC50 for human LS180 cells; assay type: functional; summary of the method: as §1
[18] = Cytotoxicity against human HepG2 cells assessed as cell growth inhibition after 48 hrs by MTT assay; assay type: functional, cell-based; conditions: HepG2, 48 h; summary of the method: as §4
[19] = Cytotoxicity against human PC3 cells assessed as cell growth inhibition at 30 uM after 48 hrs by MTT assay; assay type: functional; conditions: PC-3, 48 h, read-out: GI; summary of the method: as §4
[20] = Cytotoxicity against human MIAPaCa2 cells assessed as cell growth inhibition at 30 uM after 48 hrs by MTT assay; assay type: functional; conditions: MIA PaCa-2, 48 h, read-out: GI; summary of the method: as §4
[21] = Cell cycle arrest in human HL60 cells assessed as accumulation at subG0 phase at 0.5 uM after 24 hrs by propidium iodide-DNA fluorescence based FACS analysis (reference value: 5 %); assay type: functional; conditions: HL-60; summary of the method: as §2
[22] = Cytotoxicity against human HL60 cells assessed as cell growth inhibition at 30 uM after 48 hrs by MTT assay; assay type: functional; conditions: HL-60, 48 h, read-out: GI; summary of the method: as §3
[23] = Cytotoxicity against human LS180 cells assessed as cell growth inhibition at 50 uM after 48 hrs by MTT assay; assay type: functional; conditions: LS180, 48 h, read-out: GI; summary of the method: as §4
[24] = Cytotoxicity against human HL60 cells assessed as cell growth inhibition at 50 uM after 48 hrs by MTT assay; assay type: functional; conditions: HL-60, 48 h, read-out: GI; summary of the method: as §3
HepG2 = test: Selectivity index, ratio of IC50 for African green monkey Vero cells to IC50 for human HepG2 cells; assay type: functional; summary of the method: as §1
[25] = Cell cycle arrest in human HL60 cells assessed as accumulation at G2 phase at 0.2 uM after 24 hrs by propidium iodide-DNA fluorescence based FACS analysis (reference value: 1 %); assay type: functional; conditions: HL-60; summary of the method: as §2
Vero [26] = test: Selectivity index, ratio of IC50 for African green monkey Vero cells to IC50 for human HL60 cells; assay type: functional; summary of the method: as §1
[27] = Cell cycle arrest in human HL60 cells assessed as accumulation at G1 phase at 0.5 uM after 24 hrs by propidium iodide-DNA fluorescence based FACS analysis (reference value: 46 %); assay type: functional; conditions: HL-60; summary of the method: as §2
[28] = Cell cycle arrest in human HL60 cells assessed as accumulation at G1 phase at 5 uM after 24 hrs by propidium iodide-DNA fluorescence based FACS analysis (reference value: 46 %); assay type: functional; conditions: HL-60; summary of the method: as §2

Row | SMILES | Ratio IC50 (Vero [1]) | Activity [2] | inhibition of growth at 1 µM [3] | Activity [4] | inhibition of growth at 50 µM [5] | Activity [6] | Activity [7] | pIC50 [8] | inhibition of growth at 50 µM [9] | Activity [10] | inhibition of growth at 0.5 µM [11] | Activity [12] | inhibition of growth at 30 µM [13] | Activity (HL-60) | Activity [14] | pIC50 [15] | pIC50 [16] | Ratio IC50 [17] | pIC50 [18] | inhibition of growth at 30 µM [19] | also measured
1 | C[C@H]1[C@@H](OCCOc2ccc(/C=C/C(=O)c3ccc(O)cc3)cc2)O[C@@H]2O[C@@]3(C)CC[C@H]4[C@H](C)CC[C@@H]1[C@@]24OO3 | 82 | 9% | 78.8% | 4% | 55.2 to 82.3% | 70% | 16% | 4.85 | 88.8% | 32% | 58.2% | 95% | 55.2% | 53% | 49% | 4.62 | 6.52 | 96 | 5.15 | 88.6% | inhibition of growth at 30 µM [20]: 68.3 to 86.8%; Activity [21]: 28%; inhibition of growth at 30 µM [22]: 90.1%; inhibition of growth at 50 µM [23]: 75.2%; inhibition of growth at 50 µM [24]: 93.6%; Ratio IC50 (HepG2): 450; Activity [25]: 5%; Ratio IC50 (Vero [26]): 240; Activity [27]: 59%; Activity [28]: 55%
2 | C[C@H]1[C@@H](OCCOc2cccc(C(=O)/C=C/c3ccc(O)cc3)c2)O[C@@H]2O[C@@]3(C)CC[C@H]4[C@H](C)CC[C@@H]1[C@@]24OO3 | 80 | 8% | 57% | 4% | 33.2 to 64.5% | 29% | 19% | 4.74 | 88.6% | 38% | 52.9% | 70% | 25.2% | 50% | 49% | < 4.30 | 6.40 | >200 | 4.82 | 83.5% | inhibition of growth at 30 µM [20]: 37.8 to 77.4%; Activity [21]: 9%; inhibition of growth at 30 µM [22]: 93.3%; inhibition of growth at 50 µM [23]: 35.2%; inhibition of growth at 50 µM [24]: 94.8%; Ratio IC50 (HepG2): 55; Activity [25]: 6%; Ratio IC50 (Vero [26]): 180; Activity [27]: 54%; Activity [28]: 64%
3 | C[C@H]1[C@@H](O)O[C@@H]2O[C@@]3(C)CC[C@H]4[C@H](C)CC[C@@H]1[C@@]24OO3 [ARTENIMOL] | 25 | 5% | 48.1% | 6% | 39% | 34% | 4% | < 4.00 | 71% | 37% | 36% | 27% | 32% | 32% | 49% | 4.49 | 5.70 | 19 | 4.54 | 41% | inhibition of growth at 30 µM [20]: 58%; Activity [21]: 8%; inhibition of growth at 30 µM [22]: 91%; inhibition of growth at 50 µM [23]: 42%; inhibition of growth at 50 µM [24]: 93%; Ratio IC50 (HepG2): 1.81; Activity [25]: 2%; Ratio IC50 (Vero [26]): 63; Activity [27]: 58%; Activity [28]: 75%
